Measurements reported in ChEMBL document CHEMBL1136850, “Neuroprotective activity and evaluation of Hsp90 inhibitors in an immortalized neuronal cell line” (Bioorg Med Chem, 2009).
The source made the active and inactive calls. No cut-off for these calls is given here.

Legend:
SH-SY5Y [1] = assay: Toxicity in retinoic acid-differentiated human SH-SY5Y cells assessed as effect on cell morphology at 10 uM after 24 hrs by trypan blue exclusion method; format: cell-based
In short: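 Retinoic acid-differentiated SH-SY5Y cells (10 μM RA, 7 days) were exposed to 10 μM drug or DMSO without Aβ for 24 h. Neurite morphology was examined by phase-contrast microscopy. Viability was counted by 0.04% trypan blue exclusion.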

SH-SY5Y [2] = assay: Toxicity in human SH-SY5Y cells at 10 uM by trypan blue exclusion method; format: cell-based
SH-SY5Y [3] = assay: Neuroprotection against beta-amyloid peptide 1-42-induced toxicity in retinoic acid-differentiated human SH-SY5Y cells assessed as lactate dehydrogenase release at 1 uM; format: functional
In short: (§1)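 SH-SY5Y cells were differentiated for 7 days with 10 μM retinoic acid until they stopped proliferating and grew neurites. Drug was added 2 h before 10 μM Aβ in serum-free DMEM for 48 h. Released LDH was measured by NADH oxidation (pyruvate 1 mM, NADH 0.2 mM, pH 7.4; […] over 5 min at 25°C). Protection is expressed against Aβ alone, taken as 100% death.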

SH-SY5Y [4] = assay: Neuroprotection against beta-amyloid peptide 1-42-induced toxicity in human SH-SY5Y cells assessed as lactate dehydrogenase release; format: functional, cell-based
In short: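 Proliferating SH-SY5Y cells were grown in DMEM with 10% FBS at 37°C in 5% CO2, then seeded into 96-well plates. Drug or DMSO was given 2 h before 10 μM Aβ in serum-free DMEM for 48 h. LDH released into the cleared medium was read kinetically as NADH oxidation (50 mM phosphate pH 7.4, 1 mM pyruvate, 0.2 mM NADH; […], 5 min, 25°C). Aβ alone was set as 100% cell death. Mean ± S.E.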

SH-SY5Y [5] = assay: Neuroprotection against beta-amyloid peptide 1-42-induced toxicity in retinoic acid-differentiated human SH-SY5Y cells assessed as lactate dehydrogenase release; format: functional, cell-based; in short: as §1
SH-SY5Y [6] = assay: Neuroprotection against beta-amyloid peptide 1-42-induced toxicity in retinoic acid-differentiated human SH-SY5Y cells assessed as lactate dehydrogenase release at 10 nM; format: functional, cell-based; in short: as §1

Compound | Activity (SH-SY5Y [1]) | AC50 (SH-SY5Y [2]) | Activity (SH-SY5Y [3]) [%] | EC50 (SH-SY5Y [4]) [nM] | Activity (SH-SY5Y [5]) | Activity (SH-SY5Y [6])
CO[C@@H]1[C@@H](O)[C@@H](O)[C@H](Oc2ccc3cc(NC(C)=O)c(=O)oc3c2C)OC1(C)C | Non-toxic | Non-toxic | 70 | 1.49 |  | 
CO[C@@H]1[C@@H](O)[C@@H](O)[C@H](Oc2ccc3cc(NC(=O)CCCCCCC(=O)Nc4cc5ccc(O[C@@H]6OC(C)(C)[C@H](OC)[C@@H](O)[C@H]6O)c(C)c5oc4=O)c(=O)oc3c2C)OC1(C)C | Non-toxic | Non-toxic |  | 4.48 |  | 
CO[C@@H]1[C@@H](O)[C@@H](O)[C@H](Oc2ccc3cc(NC(C)=O)c(=O)oc3c2)OC1(C)C | Non-toxic |  |  | 4.85 |  | 
O=C(O)/C=C/c1nn(Cc2ccc(Cl)cc2Cl)c2cc(C(F)(F)F)ccc12 |  |  |  |  | inactive | 
CC1=C(O)C(=O)C=C2C1=CC=C1[C@@]2(C)CC[C@@]2(C)[C@@H]3C[C@](C)(C(=O)O)CC[C@]3(C)CC[C@]12C [CELASTROL] |  |  |  | 37.6 |  | 
O=C(O[C@@H]1Cc2c(O)cc(O)cc2O[C@@H]1c1cc(O)c(O)c(O)c1)c1cc(O)c(O)c(O)c1 [EPIGALOCATECHIN GALLATE] |  |  |  | 39.9 |  | 
CC(=O)O[C@@H]1C[C@H]2C(C)(C)C(=O)C=C[C@]2(C)[C@H]2CC[C@@]3(C)[C@H](c4ccoc4)OC(=O)[C@H]4O[C@]43[C@@]21C [GEDUNIN] |  |  |  | 39 |  | 
COC1=C2C[C@@H](C)C[C@H](OC)[C@H](O)[C@@H](C)/C=C(\C)[C@H](OC(N)=O)[C@@H](OC)/C=C\C=C(/C)C(=O)NC(=CC1=O)C2=O [GELDANAMYCIN] | Toxic |  |  | 42.7 | inactive | Active
CO[C@@H]1[C@@H](OC(N)=O)[C@@H](O)[C@H](Oc2ccc3c(O)c(NC(=O)c4ccc(O)c(CC=C(C)C)c4)c(=O)oc3c2C)OC1(C)C [NOVOBIOCIN] | Toxic |  |  | 48.4 | Active | Active
